Measured values taken from ChEMBL document CHEMBL1131423, “N-(2-Benzoylphenyl)-L-tyrosine PPARgamma agonists. 2. Structure-activity relationship and optimization of the phenyl alkyl ether moiety” (J Med Chem, 1998).
Values after ≈ are worked out from the molar mass of the structure shown. Active and inactive are the calls of the source. The rule behind the calls is not given here.

Tests used:
[1] = target: T1, Peroxisome proliferator-activated receptor gamma (Homo sapiens, UniProt P37231); assay: Compound was tested in vitro for inhibiting the 50% binding of Peroxisome proliferator activated receptor gamma; IA = Inactive
T1 sequence (P37231 whole entry): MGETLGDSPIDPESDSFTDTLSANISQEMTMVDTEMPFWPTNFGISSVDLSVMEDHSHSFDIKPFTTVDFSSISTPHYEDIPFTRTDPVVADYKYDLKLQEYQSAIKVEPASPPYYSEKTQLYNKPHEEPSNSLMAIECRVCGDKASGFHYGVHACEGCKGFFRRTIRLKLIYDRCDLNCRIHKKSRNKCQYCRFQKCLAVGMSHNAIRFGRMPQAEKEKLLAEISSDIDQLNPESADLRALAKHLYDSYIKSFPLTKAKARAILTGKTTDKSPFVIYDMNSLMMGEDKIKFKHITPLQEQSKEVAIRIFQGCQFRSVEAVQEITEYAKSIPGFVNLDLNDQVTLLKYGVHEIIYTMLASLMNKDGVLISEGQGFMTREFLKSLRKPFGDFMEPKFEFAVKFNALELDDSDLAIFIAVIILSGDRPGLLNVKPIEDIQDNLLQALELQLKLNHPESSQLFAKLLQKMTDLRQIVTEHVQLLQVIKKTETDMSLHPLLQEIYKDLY
How it was run: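 Competitive radioligand binding to PPARγ with [3H]BRL 49653 as the radioligand. […] It is converted to an apparent Ki by Ki = IC50/(1 + [L]/Kd), and results are given as pKi.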

[2] = target: T2, Peroxisome proliferator-activated receptor alpha (Homo sapiens, UniProt Q07869); assay: In vitro transactivation of Peroxisome proliferator activated receptor alpha.; assay type: functional
T2 sequence (Q07869 whole entry): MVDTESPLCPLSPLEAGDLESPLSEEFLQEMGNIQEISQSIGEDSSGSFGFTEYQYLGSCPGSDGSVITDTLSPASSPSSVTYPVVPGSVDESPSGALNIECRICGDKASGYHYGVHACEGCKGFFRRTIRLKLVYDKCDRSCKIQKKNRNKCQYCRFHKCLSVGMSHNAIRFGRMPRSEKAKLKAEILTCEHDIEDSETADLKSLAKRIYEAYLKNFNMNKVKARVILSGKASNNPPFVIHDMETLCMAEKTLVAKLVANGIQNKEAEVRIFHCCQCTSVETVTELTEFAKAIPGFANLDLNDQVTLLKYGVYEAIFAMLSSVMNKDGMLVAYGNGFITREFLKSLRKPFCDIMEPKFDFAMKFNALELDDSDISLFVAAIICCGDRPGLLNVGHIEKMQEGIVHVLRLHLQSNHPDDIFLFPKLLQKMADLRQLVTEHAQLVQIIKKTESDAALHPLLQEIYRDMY

[3] = target: T2, Peroxisome proliferator-activated receptor alpha; assay: Tested in vitro for inhibiting the 50% binding of Peroxisome proliferator activated receptor alpha
[4] = Solubility determined by equilibrating an excess of solid material in 500 microL of pH 7.4 phosphate buffer; assay type: physicochemical; conditions: read-out: S
How it was run: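 Samples are filtered (0.22 µm) and diluted in water/acetonitrile 60:40. The dissolved concentration is measured by reversed-phase HPLC on a phenyl column with 0.05% TFA water/acetonitrile (60:40), 1 mL/min, and UV detection at each compound's maximum. Results are in mg/mL.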

[5] = target: Peroxisome proliferator-activated receptor gamma (Homo sapiens) (UniProt P37231); assay: Compound was tested in vitro for inhibiting the 50% binding of Peroxisome proliferator activated receptor gamma; IA = Inactive
[6] = target: T2, Peroxisome proliferator-activated receptor alpha; assay: Compound was tested in vitro for inhibiting the 50% binding of Peroxisome proliferator activated receptor alpha; assay type: functional
[7] = target: T1, Peroxisome proliferator-activated receptor gamma; assay: Compound was tested functionally in vitro for inducing 50% of the maximum alkaline phosphate activity (Transactivation) against Peroxisome proliferator activated receptor gamma; assay type: functional
[8] = target: T1, Peroxisome proliferator-activated receptor gamma; assay: Inhibition by 50% of in vitro binding to Peroxisome proliferator activated receptor gamma
[9] = target: T1, Peroxisome proliferator-activated receptor gamma; assay: Tested functionally in vitro for inducing 50% of the maximum alkaline phosphate activity (Transactivation) against Peroxisome proliferator activated receptor gamma; assay type: functional

With `O=C(c1ccccc1)c1ccccc1N[C@@H](Cc1ccc(OCC2COCCOCCOCCO2)cc1)C(=O)O` (stereo partly specified) the Ki [1] was 1170 nM.

`Cc1cc(-c2ccccc2)nn1CCOc1ccc(C[C@H](Nc2ccccc2C(=O)c2ccccc2)C(=O)O)cc1` gave an EC50 [2] of 661 nM, a Ki [3] of 174 nM and a solubility thermodynamic [4] of 4 µg/mL (≈ 7.33 µM).

With `Cc1cc(C(C)C)ccc1CCOc1ccc(C[C@H](Nc2ccccc2C(=O)c2ccccc2)C(=O)O)cc1` the “Log Ki” value [5] was “inactive”.

In the case of `O=C(c1ccccc1)c1ccccc1N[C@@H](Cc1ccc(OCCOc2ccc(SCl)cc2)cc1)C(=O)O`, the Ki [6] is reported as 1410 nM and the EC50 [7] is reported as 191 nM.

With `Cc1sc(N2CCN(S(C)(=O)=O)CC2)nc1CCOc1ccc(C[C@H](Nc2ccccc2C(=O)c2ccccc2)C(=O)O)cc1` the Ki [8] was 2.63 nM, the EC50 [2] was > 10000 nM and the EC50 [9] was 23.4 nM. For the same compound, the Ki [3] was 2510 nM.
